Screening data: PubChem, several laboratories
Hits are enriched below; roughly 1.9% of the tested compounds scored in any of these assays.
CASP6 VEID inh: human caspase-6 inhibitors, primary screen, biochemical, VEID-R110 fluorescence, single point, set 2; purified caspase-6, Z-VEID-R110 cleavage fluorescence; P55212; inhibition, % at 12.5 µM; hit rate 0.53% among 350,000;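 active = mean inhibition across replicates at least about 35%, with every replicate also reaching that limit, limit read from the data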;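 note: 0% = median of neutral control wells and 100% = no fluorescence left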
MBD2 inh: inhibitors of MBD2 binding to methylated DNA, primary screen, biochemical, TR-FRET, DNA-binding domain, human | hit rate 0.31% among 370,000 | Methyl-CpG-binding domain protein 2 (Homo sapiens), Q9UBB5 | inhibition, % at 4.4 µM | AID 686964, 2013 | MBD2 binding to methylated oligonucleotide; in the data active = inhibition above about 13%
LEDGF integ inh: blockers of LEDGF/p75-dependent integrase strand transfer – biochemical, TR-FRET, high throughput, primary screen; HIV-1 integrase (with human LEDGF/p75); TR-FRET IN-LEDGF/p75 DNA integration, Eu/Cy5; inhibition, % at 3.7 µM; hit rate 0.64% among 370,000;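 active = inhibition above the screen-wide mean plus 3 SD, cut at about 13% in these data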;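 note: signal is the Cy5 over europium emission ratio at 671 and 618 nm; 0% = plate median of compound wells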
UHRF1 binding: UHRF1 methylated DNA binding inhibitors, primary screen, counter-screen for MBD2 inhibitor project, biochemical, TR-FRET, human UHRF1, single concentration | E3 ubiquitin-protein ligase UHRF1 (Homo sapiens), Q96T88 | hit rate 0.75% among 370,000 | inhibition, % at 4.4 µM | UHRF1 binding to methylated oligo; in the data active = inhibition above about 21%;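 note: UHRF1 SRA domain binding a hemimethylated CpG hairpin DNA probe; 0% = median of test compound wells and 100% = reference inhibitor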
TDP2 inh: human TDP2 enzyme inhibitors, primary screen, biochemical, epi absorbance, recombinant enzyme. AID 720702, 2013. hit rate 0.34% among 370,000. T5PNP hydrolysis, p-nitrophenol absorbance 415 nm. inhibition, % at 12.8 µM;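 active = inhibition above the mean of all tested compounds plus 3 SD, set per campaign, cut at about 25% in these data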;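 note: 0% = DMSO with enzyme and 100% = buffer with substrate but no TDP2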
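Material: recombinant human TDP2; quantity: TDP2 enzyme at 120 nM final; medium: Tris-HCl pH 7.5 with MgCl2; compound: single concentration, 12.8 µM nominal, with 1% DMSO; incubation: 2 h enzyme incubation at 37 °C; signal: epi absorbance; measure: percent inhibition; benchmarks: high control without enzyme, low control DMSO plus TDP2; repeats: singlicate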
NSD2 HMT inh: NSD2 histone methyltransferase inhibitors, primary screen, biochemical, AlphaScreen, single concentration, set 2 | NSD2 peptide methylation, 120 min | inhibition, % at 12.5 µM | hit rate 0.54% among 310,000; in the data active = inhibition above about 50%
TDP2 inh conf: human TDP2 enzyme inhibitors, retest, confirmation, biochemical, epi absorbance, recombinant enzyme | hit rate 22% among 1,100 | absorbance read-out | inhibition, % at 12.8 µM | shares compounds with TDP2 inh; in the data active = inhibition above about 25%;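 note: 0% = vehicle with enzyme and 100% = no enzyme buffer only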
Starred values were filed as active, the others as inactive; . = not tested or not shown.

SMILES | CASP6 VEID inh | MBD2 inh | LEDGF integ inh | UHRF1 binding | TDP2 inh | NSD2 HMT inh | TDP2 inh conf
S=C(NCc1cccnc1)Nc1cccc2ccccc12 | 1 | -2 | 1 | 1 | 7 | -2 | .
CN1CCN(CCOCCOc2ccc(Br)cc2Cl)CC1 | -6 | 2 | 0 | 1 | 29* | 3 | 8
COc1ccccc1NC(=O)CSc1sc2c(O)cc(=O)[nH]c2c1C#N | 31 | 5 | 2 | 15 | -10 | . | .
COc1ccc(CC(=O)N/N=C(/C)CC(=O)N(C)c2ccccc2)cc1 | 1 | -5 | 0 | -7 | 25* | -2 | 5
Cc1ccc(S(=O)(=O)N(C)C[C@H]2Oc3ccc(NC(=O)CCC(F)(F)F)cc3CC(=O)N([C@H](C)CO)C[C@@H]2C)cc1 | 1 | . | . | . | . | . | .
CCCCNC(=O)/C=C/c1cccs1 | . | 1 | -4 | 0 | -17 | 1 | .
CCC(Oc1ccccc1)C(=O)Nc1ccc(C)c(S(=O)(=O)N2CCOCC2)c1 (configuration not stated) | 3 | 3 | 4 | -2 | 29* | -1 | 5
CC1=NN(Cc2ccccc2)C(=O)C1 | . | -8 | 7 | 1 | 58* | 10 | 6
CCNC[C@H]1[C@@H](c2ccc(C3=CCCC3)cc2)[C@@H](CO)N1C(=O)C1CCCC1 | 1 | . | . | . | . | . | .
C[C@@H]1CN([C@H](C)CO)C(=O)c2cc(NC(=O)CCCCCC(=O)Nc3ccccc3N)ccc2O[C@@H]1CN(C)C(=O)Nc1ccc(F)cc1 | 0 | . | . | . | . | . | .
C[C@@H]1CCCCO[C@H](CN(C)S(=O)(=O)c2ccc(F)cc2)[C@@H](C)CN([C@@H](C)CO)C(=O)c2cc(NC(=O)c3ccccc3)ccc2O1 | 1 | . | . | . | . | . | .
COC(=O)c1ccc2nc(-c3ccc(OC)c(OC)c3)c(Cc3ccsc3)n2c1 | 1 | 9 | 6 | 19 | -5 | . | .
Nc1ccc(NC(=S)Nc2ccccc2)cc1 | 8 | -8 | 7 | 1 | 32* | 0 | 1
CCOc1ccc2c(c1)C(C)=CC(C)(C)N2 | -4 | -2 | 7 | -2 | 26* | . | -2
O=C(CNCCN1CCOCC1)Nc1ccccc1Sc1ccccc1 | 1 | -4 | 5 | 2 | 28* | 2 | 14
CCN1CCN(C2=C(NS(=O)(=O)c3ccc(C)cc3)C(=O)c3ccccc3C2=O)CC1 | 62* | -19 | 5 | -13 | 25* | 51* | 13
Cc1ccc(NC(=O)Cc2nnc(SCC(=O)Nc3nncs3)n2C)c(C)c1 | -1 | -2 | 0 | 1 | 29* | -5 | 2
CCN1CCN(CCOCCOc2ccccc2)CC1 | -3 | -3 | 0 | -1 | 28* | 15 | 11
COc1cccc(/C=C2\SC(=S)N(CC(=O)N(C)C3CCS(=O)(=O)C3)C2=O)c1 (configuration not stated) | 1 | 9 | 2 | 23* | 30* | 4 | -3
COc1cc(CN2CCN(Cc3cccc(OC)c3OC)CC2)cc(OC)c1 | -4 | -5 | -3 | 1 | 26* | 6 | 6
CCOC(=O)c1c(C)oc2c1cc(NS(=O)(=O)c1ccc(C(=O)O)cc1)c1ccccc12 | 62* | -6 | 2 | -2 | 34* | 50 | 16
COc1ccc(OC)c(C2Nc3c(Cl)ccc(C(=O)O)c3C3C=CCC32)c1 (configuration not stated) | 18 | 1 | 9 | 1 | 13 | 24 | .
